Laboratory results from ChEMBL document CHEMBL1144664, “Design, synthesis, and SAR of new pyrrole-oxindole progesterone receptor modulators leading to 5-(7-fluoro-3,3-dimethyl-2-oxo-2,3-dihydro-1H-indol-5-yl)-1-methyl-1H-pyrrole-2-carbonitrile (WAY-255348)” (J Med Chem, 2008).
Calls of active or inactive are those of the source. The rule behind the calls is not given here.

Key:
[1] = AUC (0 to infinity) in Sprague-Dawley rat at 0.5 mg/kg, iv; type: ADME, organism-based; design: time infinity, dose 0.5 mg/kg, route intravenous; conditions: plasma
[2] = AUC (0 to infinity) in Sprague-Dawley rat at 1 mg/kg, iv; type: ADME, organism-based; design: time infinity, dose 1 mg/kg, route intravenous; conditions: plasma
[3] = molecular target: T1, Mineralocorticoid receptor (Homo sapiens, UniProt P08235); test: Antagonist activity at human MR ligand binding domain expressed in african green monkey COS7 cells in presence of aldosterone by Gal4 hybrid assay; type: cell-based, COS-7
T1 sequence (P08235 whole entry): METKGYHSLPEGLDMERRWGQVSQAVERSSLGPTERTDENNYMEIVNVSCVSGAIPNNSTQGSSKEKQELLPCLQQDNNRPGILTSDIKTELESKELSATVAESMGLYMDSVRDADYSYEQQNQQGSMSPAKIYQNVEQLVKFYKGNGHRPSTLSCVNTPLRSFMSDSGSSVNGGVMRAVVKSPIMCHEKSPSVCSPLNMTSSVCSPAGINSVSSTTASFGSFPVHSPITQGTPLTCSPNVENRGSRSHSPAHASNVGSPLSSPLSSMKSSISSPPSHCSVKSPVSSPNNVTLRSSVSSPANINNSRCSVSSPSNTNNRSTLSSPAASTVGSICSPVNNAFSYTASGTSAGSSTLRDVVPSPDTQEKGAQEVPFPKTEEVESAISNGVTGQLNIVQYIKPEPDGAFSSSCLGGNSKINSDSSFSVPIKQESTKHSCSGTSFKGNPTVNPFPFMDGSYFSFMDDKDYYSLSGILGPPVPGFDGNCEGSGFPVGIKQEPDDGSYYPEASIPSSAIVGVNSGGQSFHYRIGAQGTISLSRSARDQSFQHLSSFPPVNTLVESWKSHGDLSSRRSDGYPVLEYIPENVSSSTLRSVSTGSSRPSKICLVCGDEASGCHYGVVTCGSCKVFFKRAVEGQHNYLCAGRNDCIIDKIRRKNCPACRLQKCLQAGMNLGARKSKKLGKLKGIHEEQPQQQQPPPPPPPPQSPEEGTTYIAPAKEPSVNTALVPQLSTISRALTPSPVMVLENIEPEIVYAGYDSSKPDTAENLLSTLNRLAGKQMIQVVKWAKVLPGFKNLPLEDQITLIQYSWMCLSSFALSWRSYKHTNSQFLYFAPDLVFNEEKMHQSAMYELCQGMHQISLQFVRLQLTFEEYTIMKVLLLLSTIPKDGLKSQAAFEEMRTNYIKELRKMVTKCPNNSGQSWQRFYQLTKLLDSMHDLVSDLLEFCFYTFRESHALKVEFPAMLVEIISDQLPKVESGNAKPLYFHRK
Summary of the method: (§1)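 Gal4-steroid receptor LBD fusion plasmid plus GAL4_UAS (5 copies, E1b TATA)-luciferase reporter, 50 ng/well each, transfected 16 h into COS-7 cells grown in phenol red-free DMEM with 10% charcoal/dextran-treated FBS. Compound treatment 20 h, then luciferase read-out. Antagonist mode uses 3 nM aldosterone (hMR) or 5 nM 17β-estradiol (hER). Values are the average of at least duplicate determinations.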

[4] = Half life in Sprague-Dawley rat at 5 mg/kg, po; type: ADME, organism-based; design: dose 5 mg/kg, route oral; conditions: in vivo
Summary of the method: (§2)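 Female Sprague–Dawley rats dosed as 1-in-4 cassette or discrete studies. iv in DMSO/PEG200 20:80; po in aqueous 2% Tween 80/0.5% methyl cellulose. Parameters reported: C0, Cmax, t1/2, plasma clearance, Vss, AUC0-inf and %F.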

[5] = Half life in cynomolgus monkey at 5 mg/kg, po; type: ADME, organism-based, Macaca fascicularis; design: dose 5 mg/kg, route oral; conditions: in vivo
[6] = Stability in human liver microsome assessed as half life; type: ADME; conditions: liver microsomes
Summary of the method: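 Female rat, cynomolgus monkey and human liver microsome stability; half-life (min) reported.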

[7] = Volume of distribution at steady state in cynomolgus monkey at […], iv; type: ADME, organism-based, Macaca fascicularis; design: dose 0.25 mg/kg, route intravenous; conditions: in vivo, read-out: Vdss
Progesterone receptor = molecular target: T2, Progesterone receptor (Homo sapiens, UniProt P06401); test: Displacement of [3H]R5020 from human PR in human T47D cells by whole cell assay; type: cell-based
T2 sequence (P06401 whole entry): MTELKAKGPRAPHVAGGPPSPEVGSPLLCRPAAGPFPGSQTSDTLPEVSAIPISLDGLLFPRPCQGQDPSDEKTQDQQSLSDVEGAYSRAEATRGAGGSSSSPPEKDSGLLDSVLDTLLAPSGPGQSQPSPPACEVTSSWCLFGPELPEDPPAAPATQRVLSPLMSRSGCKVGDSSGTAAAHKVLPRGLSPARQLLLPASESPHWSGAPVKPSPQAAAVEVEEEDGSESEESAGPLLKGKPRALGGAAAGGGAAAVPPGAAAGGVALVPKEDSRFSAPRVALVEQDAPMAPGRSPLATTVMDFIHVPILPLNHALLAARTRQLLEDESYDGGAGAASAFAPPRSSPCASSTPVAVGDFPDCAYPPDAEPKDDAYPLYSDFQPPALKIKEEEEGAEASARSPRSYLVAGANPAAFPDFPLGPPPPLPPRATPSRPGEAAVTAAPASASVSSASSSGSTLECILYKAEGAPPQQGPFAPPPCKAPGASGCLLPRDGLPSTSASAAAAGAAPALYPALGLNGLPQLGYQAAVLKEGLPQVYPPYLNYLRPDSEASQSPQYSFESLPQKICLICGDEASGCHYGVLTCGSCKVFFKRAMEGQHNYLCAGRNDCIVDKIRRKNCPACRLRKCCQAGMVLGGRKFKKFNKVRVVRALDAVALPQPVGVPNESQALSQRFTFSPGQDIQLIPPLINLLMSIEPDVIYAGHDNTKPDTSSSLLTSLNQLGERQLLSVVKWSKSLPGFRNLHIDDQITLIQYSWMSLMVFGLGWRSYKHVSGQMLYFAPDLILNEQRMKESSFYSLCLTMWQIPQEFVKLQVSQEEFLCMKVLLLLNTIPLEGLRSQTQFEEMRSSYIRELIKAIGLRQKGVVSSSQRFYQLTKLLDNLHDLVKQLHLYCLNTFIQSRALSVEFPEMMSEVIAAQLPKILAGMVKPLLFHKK

Rhesus monkey [8] = test: Effect on cell proliferation in rhesus monkey assessed basalis mitotic index; type: functional, Macaca mulatta
Summary of the method: (§3)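 Adult female rhesus macaques (n=3) with regular cycles dosed 10 mg/(kg·day) po in 2% Tween 80/0.5% methylcellulose with cherry flavoring for 28 days from cycle day 2. Serum estradiol and progesterone measured every 3 days. Necropsy on day 28. Uterine weights are of half the uterus; KI-67 and mitotic indices counted per 1000 cells. Values given as mean ± SE.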

[9] = molecular target: T3, Mineralocorticoid receptor (Homo sapiens) (UniProt P08235); test: Agonist activity at human MR ligand binding domain receptor expressed in african green monkey COS7 cells by Gal4 hybrid assay; type: cell-based; conditions: COS-7; summary of the method: as §1
T3 sequence (whole entry): T1 sequence (P08235 whole entry)

[10] = Drug level in Sprague-Dawley rat at 0.5 mg/kg, iv; type: ADME, organism-based; design: dose 0.5 mg/kg, route intravenous; conditions: in vivo; summary of the method: as §2
Rhesus monkey [11] = test: Effect on myometrial weight of rhesus monkey; type: functional, Macaca mulatta; summary of the method: as §3

Cn1c(C#N)ccc1-c1cc(F)c2c(c1)C(C)(C)C(=O)N2
AUC(0-inf) [1]: 1980 ng·h/mL | AUC(0-inf) [2]: 4650 ng·h/mL | IC50 [3]: 3700 nM | half-life [4]: 9.3 h | half-life [5]: 15.7 h | half-life [6]: > 0.5 h | Vd [7]: 3.9 L/kg | IC50 (Progesterone receptor): 4.1 nM | Activity (Rhesus monkey [8]): 0 | Activity [9]: inactive | C0 [10]: 385 ng/mL | Activity (Rhesus monkey [11]): 1760 mg
